Reference: ChEMBL document CHEMBL3585325, “Discovery of (1R,2S)-2-{[(2,4-Dimethylpyrimidin-5-yl)oxy]methyl}-2-(3-fluorophenyl)-N-(5-fluoropyridin-2-yl)cyclopropanecarboxamide (E2006): A Potent and Efficacious Oral Orexin Receptor Antagonist” (J Med Chem, 2015)
≈ marks a conversion by molar mass, not a printed value.

Tests used:
[1] = Metabolic stability in human liver microsomes assessed as residual ratio at 0.3 uM after 15 mins by LC-MS analysis; assay type: ADME; conditions: read-out: Stability
How it was run: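 Human liver microsomes (0.2 mg/mL) incubated with test compound at 0.3 μM in 0.1% DMSO for 15 min at 37 °C, with and without an NADPH-generating system. Reaction stopped with acetonitrile/methanol (7:3) containing internal standard. Parent compound quantified by LC−MS. Value is the residual ratio in the presence versus absence of NADPH.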

Cytochrome P450 2C8 = biological target: T1, Cytochrome P450 2C8 (Homo sapiens, UniProt P10632); test: Inhibition of CYP2C8 in human liver microsomes using rosiglitazone as susbtrate incubated for 30 mins prior to substrate addition for 10 mins by LC-MS/MS analysis; assay type: ADME
T1 sequence (P10632 whole entry): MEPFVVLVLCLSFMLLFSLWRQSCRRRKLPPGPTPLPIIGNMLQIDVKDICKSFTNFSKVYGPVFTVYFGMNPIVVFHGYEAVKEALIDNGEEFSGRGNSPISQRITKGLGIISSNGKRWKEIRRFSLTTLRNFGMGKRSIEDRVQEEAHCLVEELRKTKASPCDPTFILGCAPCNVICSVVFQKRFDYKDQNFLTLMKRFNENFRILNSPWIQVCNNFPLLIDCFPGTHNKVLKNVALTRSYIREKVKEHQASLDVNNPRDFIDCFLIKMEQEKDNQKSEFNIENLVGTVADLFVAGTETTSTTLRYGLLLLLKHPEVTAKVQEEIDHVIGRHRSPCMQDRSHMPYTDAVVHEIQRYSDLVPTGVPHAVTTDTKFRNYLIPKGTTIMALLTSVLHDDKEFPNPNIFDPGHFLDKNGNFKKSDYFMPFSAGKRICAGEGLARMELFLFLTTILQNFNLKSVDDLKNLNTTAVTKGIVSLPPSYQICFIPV

[2] = Activity at P-gp (unknown origin) assessed as corrected flux ratio; assay type: ADME; conditions: human
How it was run: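 Reported as corrected flux ratio, i.e. the MDR1 flux ratio divided by the PK1 flux ratio.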

Cytochrome P450 2C19 = Cytochrome P450 2C19 (Homo sapiens, UniProt P33261); test: Inhibition of CYP2C19 in human liver microsomes using S-mephenytoin as susbtrate incubated for 30 mins prior to substrate addition for 10 mins by LC-MS/MS analysis; assay type: ADME
Chain of Cytochrome P450 2C19 (P33261 whole entry): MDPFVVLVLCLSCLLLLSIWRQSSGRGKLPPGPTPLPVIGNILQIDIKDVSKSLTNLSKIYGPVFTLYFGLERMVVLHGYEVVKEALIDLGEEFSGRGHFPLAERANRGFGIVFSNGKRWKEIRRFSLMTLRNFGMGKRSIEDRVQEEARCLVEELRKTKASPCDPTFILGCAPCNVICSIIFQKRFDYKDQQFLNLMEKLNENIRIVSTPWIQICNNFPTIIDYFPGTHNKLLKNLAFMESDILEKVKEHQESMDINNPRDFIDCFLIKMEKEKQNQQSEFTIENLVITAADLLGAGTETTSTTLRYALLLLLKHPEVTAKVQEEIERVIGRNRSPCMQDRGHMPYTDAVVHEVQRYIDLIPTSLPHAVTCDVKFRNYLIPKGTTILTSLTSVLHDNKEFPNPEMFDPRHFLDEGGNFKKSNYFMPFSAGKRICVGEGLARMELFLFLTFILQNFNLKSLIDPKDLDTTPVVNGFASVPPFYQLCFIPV

Cytochrome P450 2D6 = Cytochrome P450 2D6 (Homo sapiens, UniProt P10635); test: Inhibition of CYP2D6 in human liver microsomes using bufuralol as susbtrate incubated for 30 mins prior to substrate addition for 10 mins by LC-MS/MS analysis; assay type: ADME
Chain of Cytochrome P450 2D6 (P10635 whole entry): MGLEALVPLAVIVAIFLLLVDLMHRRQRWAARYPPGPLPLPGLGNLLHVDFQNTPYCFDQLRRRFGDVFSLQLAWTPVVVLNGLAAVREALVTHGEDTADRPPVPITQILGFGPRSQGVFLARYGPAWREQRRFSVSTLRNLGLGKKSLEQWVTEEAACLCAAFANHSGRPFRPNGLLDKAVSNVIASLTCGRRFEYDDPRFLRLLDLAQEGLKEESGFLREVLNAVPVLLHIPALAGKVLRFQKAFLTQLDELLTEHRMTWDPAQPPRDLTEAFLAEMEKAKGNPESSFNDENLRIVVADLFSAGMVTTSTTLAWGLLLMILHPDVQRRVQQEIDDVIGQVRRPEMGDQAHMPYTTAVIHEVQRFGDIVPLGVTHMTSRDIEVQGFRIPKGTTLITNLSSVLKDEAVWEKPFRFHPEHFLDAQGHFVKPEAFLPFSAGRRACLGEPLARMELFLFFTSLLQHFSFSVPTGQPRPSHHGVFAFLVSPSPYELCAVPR

[3] = Aqueous solubility of the compound in Japanese Pharmacopoeia 1st fluid at pH 1.2 by DMSO solution precipitation method; assay type: physicochemical
How it was run: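 Solubility in Japanese Pharmacopoeia 1st fluid (aqueous HCl containing 34 mM NaCl), pH 1.2, measured at room temperature by precipitation from a DMSO solution.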

Cytochrome P450 1A2 = biological target: T2, Cytochrome P450 1A2 (Homo sapiens, UniProt P05177); test: Inhibition of CYP1A2 in human liver microsomes using phenacetin as susbtrate incubated for 30 mins prior to substrate addition for 10 mins by LC-MS/MS analysis; assay type: ADME
T2 sequence (P05177 whole entry): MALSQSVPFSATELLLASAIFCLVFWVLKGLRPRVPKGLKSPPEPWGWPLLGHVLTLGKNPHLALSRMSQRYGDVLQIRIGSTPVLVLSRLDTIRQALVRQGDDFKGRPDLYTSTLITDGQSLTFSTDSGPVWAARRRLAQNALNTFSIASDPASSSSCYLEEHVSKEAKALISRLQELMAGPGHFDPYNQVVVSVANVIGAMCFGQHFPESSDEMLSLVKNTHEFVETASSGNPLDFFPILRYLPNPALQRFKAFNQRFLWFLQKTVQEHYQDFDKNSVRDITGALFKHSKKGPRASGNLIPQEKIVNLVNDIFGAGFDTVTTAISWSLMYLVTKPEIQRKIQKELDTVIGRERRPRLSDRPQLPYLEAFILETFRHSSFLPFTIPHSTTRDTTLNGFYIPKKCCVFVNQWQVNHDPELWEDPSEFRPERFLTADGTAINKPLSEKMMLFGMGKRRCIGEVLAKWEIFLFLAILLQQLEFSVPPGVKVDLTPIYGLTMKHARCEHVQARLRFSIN

[4] = biological target: T3, Orexin/Hypocretin receptor type 1 (Homo sapiens, UniProt O43613); test: Binding affinity to human OX1R by radioligand displacement binding assay
T3 sequence (O43613 whole entry): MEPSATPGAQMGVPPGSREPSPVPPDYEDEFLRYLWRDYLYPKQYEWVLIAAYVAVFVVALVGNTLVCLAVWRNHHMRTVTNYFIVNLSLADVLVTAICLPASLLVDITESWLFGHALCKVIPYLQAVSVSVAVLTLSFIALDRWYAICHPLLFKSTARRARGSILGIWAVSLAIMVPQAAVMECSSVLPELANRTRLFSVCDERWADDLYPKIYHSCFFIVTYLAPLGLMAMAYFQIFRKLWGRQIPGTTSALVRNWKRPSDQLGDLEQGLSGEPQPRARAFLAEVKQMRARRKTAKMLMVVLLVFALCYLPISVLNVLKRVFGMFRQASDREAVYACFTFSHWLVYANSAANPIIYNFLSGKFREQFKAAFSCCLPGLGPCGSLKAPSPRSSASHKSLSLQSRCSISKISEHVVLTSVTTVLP
How it was run: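 Ki values come from single experiments run in triplicate.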

[5] = Aqueous solubility of the compound in Dulbecco's phosphate buffered saline at pH 7.4 by DMSO solution precipitation method; assay type: physicochemical
How it was run: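 Solubility in Dulbecco's PBS at pH 7.4, measured at room temperature by precipitation from a DMSO solution.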

Cytochrome P450 2C9 = Cytochrome P450 2C9 (Homo sapiens, UniProt P11712); test: Inhibition of CYP2C9 in human liver microsomes using tolbutamide as susbtrate incubated for 30 mins prior to substrate addition for 10 mins by LC-MS/MS analysis; assay type: ADME
Chain of Cytochrome P450 2C9 (P11712 whole entry): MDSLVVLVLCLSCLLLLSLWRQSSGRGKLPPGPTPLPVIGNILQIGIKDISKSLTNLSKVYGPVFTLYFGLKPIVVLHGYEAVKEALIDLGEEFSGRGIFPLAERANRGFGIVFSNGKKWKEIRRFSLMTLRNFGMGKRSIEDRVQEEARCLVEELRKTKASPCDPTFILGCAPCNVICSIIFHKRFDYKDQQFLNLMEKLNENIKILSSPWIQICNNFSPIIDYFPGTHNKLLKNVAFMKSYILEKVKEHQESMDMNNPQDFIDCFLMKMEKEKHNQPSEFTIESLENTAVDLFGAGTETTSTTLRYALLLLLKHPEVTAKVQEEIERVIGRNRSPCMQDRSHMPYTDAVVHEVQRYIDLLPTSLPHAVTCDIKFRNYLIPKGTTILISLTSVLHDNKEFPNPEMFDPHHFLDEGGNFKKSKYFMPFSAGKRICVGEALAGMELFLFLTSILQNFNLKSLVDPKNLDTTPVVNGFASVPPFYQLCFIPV

Orexin receptor type 2 = biological target: T4, Orexin receptor type 2 (Homo sapiens, UniProt O43614); test: Binding affinity to human OX2R by radioligand displacement binding assay
T4 sequence (O43614 whole entry): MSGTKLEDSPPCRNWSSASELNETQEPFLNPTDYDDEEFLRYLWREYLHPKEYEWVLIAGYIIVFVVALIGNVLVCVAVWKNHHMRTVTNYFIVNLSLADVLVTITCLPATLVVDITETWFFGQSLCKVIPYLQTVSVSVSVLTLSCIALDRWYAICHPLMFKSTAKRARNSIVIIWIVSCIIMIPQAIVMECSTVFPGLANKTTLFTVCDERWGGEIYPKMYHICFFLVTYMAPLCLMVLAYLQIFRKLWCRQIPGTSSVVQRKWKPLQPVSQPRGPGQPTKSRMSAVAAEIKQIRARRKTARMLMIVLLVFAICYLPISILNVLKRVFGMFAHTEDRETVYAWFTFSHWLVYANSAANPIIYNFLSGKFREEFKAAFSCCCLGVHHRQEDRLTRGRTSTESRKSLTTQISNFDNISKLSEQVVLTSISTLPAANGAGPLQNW

CYP3A = CYP3A (Homo sapiens, UniProt P08684+P20815+P24462+Q9HB55); test: Time dependent inhibition of CYP3A in human liver microsomes assessed as enzyme activity using midazolam as substrate at 10 uM incubated for 30 mins prior to substrate addition for 10 mins by LC-MS/MS analysis; assay type: ADME; design: scale not given: the % may be the effect or the level left; conditions: probe midazolam, read-out: Activity
How it was run: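 Test compound at 10 μM preincubated 30 min at 37 °C with human liver microsomes (0.2 mg/mL), with or without an NADPH-generating system. Mixture then diluted 10-fold into a marker-substrate cocktail plus NADPH system and incubated 10 min at 37 °C. Midazolam served as the CYP3A probe. Metabolites measured by LC−MS/MS. Result is the residual activity with NADPH relative to without, as % of control.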

- remaining at 0.25 h, 0.3 µM [1]: 80%
- IC50 (Cytochrome P450 2C8): 8 µM
- Ratio [2]: 1
- IC50 (Cytochrome P450 2C19): 8.6 µM
- IC50 (Cytochrome P450 2D6): > 10 µM
- solubility kinetic [3]: 25 µM (≈ 10.7 µg/mL)
- IC50 (Cytochrome P450 1A2): > 10 µM
- Ki [4]: 0.106 µM
- solubility kinetic [5]: 15 µM (≈ 6.44 µg/mL)
- IC50 (Cytochrome P450 2C9): > 10 µM
- Ki (Orexin receptor type 2): 0.005 µM
- activity at 10 min, 10 µM (CYP3A): 49%
Structure (SMILES): COc1ccc(OC[C@@]2(c3ccccc3)C[C@H]2C(=O)Nc2ccc(C#N)cn2)cc1OC
